This is an account of results in ChEMBL document CHEMBL1275344, “Synthesis and antimalarial assessment of a new series of orally active amino-functionalized spiro 1,2,4-trioxanes” (J Med Chem, 2010).

In series [1] the test system is Plasmodium yoelii nigeriensis. Description: Antimalarial activity against multidrug-resistant Plasmodium yoelii nigeriensis infected in Swiss mice (Mus musculus) assessed as suppression of parasitaemia at 96 mg/kg, perorally for 4 days relative to control. It counts as functional. As to conditions: route oral. In a few lines: (§1)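 Swiss mice of either sex (20 ± 2 g) infected intraperitoneally with 1 × 10⁶ MDR P. yoelii nigeriensis parasites on day 0. Five mice per dose group, given oral doses in groundnut oil, twice daily on days 0–3. Parasitaemia read from day-4 thin blood smears. Suppression = [(C − T)/C] × 100, with C and T the control and treated parasitaemia. 100% means no parasites seen in 50 oil-immersion fields.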

The subject of series [2] is Plasmodium yoelii nigeriensis. Description: Antimalarial activity against multidrug-resistant Plasmodium yoelii nigeriensis infected in Swiss mice (Mus musculus) assessed as suppression of parasitaemia at 48 mg/kg, peroral for 4 days relative to control. It counts as functional. As to conditions: route oral. In a few lines: as §1
For series [3], the system named is Plasmodium yoelii nigeriensis. Description: Antimalarial activity against multidrug-resistant Plasmodium yoelii nigeriensis infected in Swiss mice (Mus musculus) assessed as suppression of parasitaemia at 24 mg/kg, peroral for 4 days relative to control. The note with it: route oral. The format is functional. In a few lines: as §1
The subject of series [4] is Plasmodium yoelii nigeriensis. As to the kind of experiment: Antimalarial activity against multidrug-resistant Plasmodium yoelii nigeriensis infected in Swiss mice (Mus musculus) assessed as suppression of parasitaemia at 12 mg/kg, peroral for 4 days relative to control. As to conditions: route oral. It counts as functional. In a few lines:
as §1

The nature of series [5]: Lipophilicity, log P of the compound. It counts as physicochemical. As to conditions: octanol/water.
Series [6] has as its system Plasmodium yoelii nigeriensis. Description: Antimalarial activity against multidrug-resistant Plasmodium yoelii nigeriensis infected in Swiss mice (Mus musculus) assessed as curated mice (Mus musculus) at 96 mg/kg, peroral for 4 days. Also noted: dose 96 mg/kg. It counts as functional, organism-based. The gist of the method:
(§2)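 Swiss mice of either sex (20 ± 2 g) inoculated intraperitoneally with 1 × 10⁶ MDR P. yoelii nigeriensis parasites on day 0. Five mice per dose group, dosed orally in groundnut oil (0.1 mL), in two divided doses daily from day 0 to 3. Thin blood smears read on day 4, then twice weekly to day 28. Mice without patent infection by day 28 counted as cured. β-Arteether was the positive control.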

Series [7] concerns Plasmodium yoelii nigeriensis. Description: Antimalarial activity against multidrug-resistant Plasmodium yoelii nigeriensis infected in Swiss mice (Mus musculus) assessed as curated mice (Mus musculus) at 48 mg/kg, peroral for 4 days. The format is functional, organism-based. Also noted: dose 48 mg/kg. In a few lines:
as §2

Series [8] relates to Plasmodium yoelii nigeriensis. As to the kind of experiment: Antimalarial activity against multidrug-resistant Plasmodium yoelii nigeriensis infected in Swiss mice (Mus musculus) assessed as curated mice (Mus musculus) at 24 mg/kg, peroral for 4 days. Also noted: dose 24 mg/kg. It counts as functional, organism-based. In a few lines: as §2
Series [9] relates to Plasmodium yoelii nigeriensis. Description: Antimalarial activity against multidrug-resistant Plasmodium yoelii nigeriensis infected in Swiss mice (Mus musculus) assessed as curated mice (Mus musculus) at 12 mg/kg, peroral for 4 days. The format is functional, organism-based. More on the design: dose 12 mg/kg. The gist of the method: as §2

The structures appear in SMILES notation. Calls of active or inactive are those of the source. The calls are words filed in the database; no cut-off is given here.

As to `C=C(c1ccc2ccccc2c1)C1CCC2(CC1)COC(Nc1ccc(C(F)(F)F)cc1)OO2` (single isomer, unassigned; less polar) [listing 1 of 2 here], the Activity is 100% in series [1], 100% in series [2], 100% in series [3] and 6.25% in [4] (12 mg/kg). In series [5], this molecule returned a logP of 6.51.

Turning to `C=C(c1ccc2ccccc2c1)C1CCC2(CC1)COC(Nc1ccc(C(F)(F)F)cc1)OO2` (single isomer, unassigned; more polar) [listing 1 of 2 here], the outcome in series [6], in series [7] and in series [8] was Active.

Take `C=C(c1ccc2ccccc2c1)C1CCC2(CC1)COC(Nc1ccc(C(F)(F)F)cc1)OO2` (single isomer, unassigned; less polar) [listing 2 of 2 here]: the result in series [6], in [7] and in [8] was Active. Moreover, the outcome in series [9] was inactive.

As to `C=C(c1ccc2ccccc2c1)C1CCC2(CC1)COC(Nc1ccc(Cl)cc1)OO2` (configuration not stated), the Activity in series [1] came to 100%; in [2] it was 100%; in series [3], 100%; in series [4], 60%. Besides, the result in series [6] and in series [7] was Active. The result in series [8] and in series [9] was inactive. In addition, in [5], the logP turned out to be 6.15.

Take `C=C(c1ccc2ccccc2c1)C1CCC2(CC1)COC(Nc1ccc(C(F)(F)F)cc1)OO2` (single isomer, unassigned; more polar) [listing 2 of 2 here]: in series [4] (12 mg/kg), the Activity was 100%.
